# Results: ChEMBL document CHEMBL3734657, “Discovery of Novel Multifunctional Ligands with μ/δ Opioid Agonist/Neurokinin-1 (NK1) Antagonist Activities for the Treatment of Pain” (J Med Chem, 2015)
# Active and inactive are the calls of the source. No cut-off for these calls is given here.
# Columns and labels:
# [1] = target: Substance-P receptor (Cavia porcellus) (UniProt P30547); experiment: Agonist activity at neurokinin-1 receptor in Hartley guniea pig isolated ileum assessed as inhibition of electrically-stimulated muscle contraction at 1 uM; type: tissue-based; design: scale not given: the % may be the effect or the level left
# Substance-P receptor (Cavia porcellus), sequence (P30547 whole entry): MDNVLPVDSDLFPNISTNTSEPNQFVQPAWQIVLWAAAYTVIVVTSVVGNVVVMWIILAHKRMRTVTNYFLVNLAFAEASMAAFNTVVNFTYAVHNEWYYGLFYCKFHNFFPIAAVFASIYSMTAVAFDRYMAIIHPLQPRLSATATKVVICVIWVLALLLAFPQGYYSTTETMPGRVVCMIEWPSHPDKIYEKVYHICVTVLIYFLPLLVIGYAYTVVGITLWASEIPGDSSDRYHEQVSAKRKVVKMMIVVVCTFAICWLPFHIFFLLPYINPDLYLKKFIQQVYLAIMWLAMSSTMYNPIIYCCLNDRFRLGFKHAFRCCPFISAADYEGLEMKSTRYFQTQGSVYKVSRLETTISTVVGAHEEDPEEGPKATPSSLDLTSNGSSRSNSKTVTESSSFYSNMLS
# [2] = target: Substance-P receptor (Cavia porcellus) (UniProt P30547); experiment: Agonist activity at neurokinin-1 receptor in Hartley guniea pig isolated ileum/Longitudinal Muscle with Myenteric Plexus assessed as inhibition of electrically-stimulated muscle contraction at 300 nM; type: tissue-based
# Mu-type opioid receptor [3] = target: T1, Mu-type opioid receptor (Homo sapiens, UniProt P35372); experiment: Binding affinity to mu opioid receptor (unknown origin)
# T1 sequence (P35372 whole entry): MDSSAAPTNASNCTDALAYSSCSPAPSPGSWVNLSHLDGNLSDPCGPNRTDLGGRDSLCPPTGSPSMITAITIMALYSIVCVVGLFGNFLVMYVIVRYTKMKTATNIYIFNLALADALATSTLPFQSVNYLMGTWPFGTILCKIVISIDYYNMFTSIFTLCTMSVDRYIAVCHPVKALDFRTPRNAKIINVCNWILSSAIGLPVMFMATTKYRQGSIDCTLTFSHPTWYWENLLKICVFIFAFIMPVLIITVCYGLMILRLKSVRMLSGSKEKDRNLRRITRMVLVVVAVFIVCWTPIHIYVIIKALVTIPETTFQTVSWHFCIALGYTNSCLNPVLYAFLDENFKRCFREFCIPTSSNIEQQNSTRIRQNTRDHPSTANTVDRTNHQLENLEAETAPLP
# [4] = target: Substance-P receptor (Cavia porcellus) (UniProt P30547); experiment: Antagonist activity at neurokinin-1 receptor in Hartley guniea pig isolated ileum/Longitudinal Muscle with Myenteric Plexus assessed as inhibition of electrically-stimulated muscle contraction; type: tissue-based
# [5] = target: Substance-P receptor (Cavia porcellus) (UniProt P30547); experiment: Agonist activity at neurokinin-1 receptor in Hartley guniea pig isolated ileum/Longitudinal Muscle with Myenteric Plexus assessed as inhibition of electrically-stimulated muscle contraction at 100 nM; type: tissue-based
# [6] = Selectivity ratio of IC50 for mu opioid receptor in Hartley guniea pig isolated ileum to IC50 for delta opioid receptor in ICR mouse isolated vas deferens; type: tissue-based
# Homo sapiens [7] = species: Homo sapiens; experiment: Selectivity ratio of IC50 for mu opioid receptor (unknown origin) to IC50 for delta opioid receptor (unknown origin)
# [8] = target: Substance-P receptor (Homo sapiens) (UniProt P25103); experiment: Antagonist activity at neurokinin-1 receptor (unknown origin) expressed in CHO cells assessed as inhibition of substance-P induced calcium flux by bioluminescent assay; type: functional, cell-based
# Substance-P receptor (Homo sapiens), sequence (P25103 whole entry): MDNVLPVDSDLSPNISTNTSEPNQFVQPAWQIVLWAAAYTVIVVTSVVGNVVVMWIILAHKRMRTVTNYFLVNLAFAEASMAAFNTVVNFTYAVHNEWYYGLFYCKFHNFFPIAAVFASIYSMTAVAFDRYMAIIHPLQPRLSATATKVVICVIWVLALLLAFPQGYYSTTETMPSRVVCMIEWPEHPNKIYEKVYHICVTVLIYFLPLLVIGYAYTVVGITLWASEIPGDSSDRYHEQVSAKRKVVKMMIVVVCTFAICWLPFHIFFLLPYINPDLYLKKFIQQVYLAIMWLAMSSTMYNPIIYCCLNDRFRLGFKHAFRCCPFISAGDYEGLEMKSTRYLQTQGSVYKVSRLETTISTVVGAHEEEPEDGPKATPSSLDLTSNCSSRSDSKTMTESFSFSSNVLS
# Homo sapiens [9] = species: Homo sapiens; experiment: Selectivity ratio of Ki for mu opioid receptor (unknown origin) to Ki for delta opioid receptor (unknown origin)
# [10] = target: Substance-P receptor (Cavia porcellus) (UniProt P30547); experiment: Agonist activity at neurokinin-1 receptor in Hartley guniea pig isolated ileum/Longitudinal Muscle with Myenteric Plexus assessed as inhibition of electrically-stimulated muscle contraction at 30 nM; type: tissue-based
# [11] = target: T2, Delta-type opioid receptor (Homo sapiens, UniProt P41143); experiment: Agonist activity at delta receptor (unknown origin) expressed in HEK293 cells assessed as inhibition of forskolin-induced cAMP accumulation by bioluminescent assay; type: functional, cell-based
# T2 sequence (P41143 whole entry): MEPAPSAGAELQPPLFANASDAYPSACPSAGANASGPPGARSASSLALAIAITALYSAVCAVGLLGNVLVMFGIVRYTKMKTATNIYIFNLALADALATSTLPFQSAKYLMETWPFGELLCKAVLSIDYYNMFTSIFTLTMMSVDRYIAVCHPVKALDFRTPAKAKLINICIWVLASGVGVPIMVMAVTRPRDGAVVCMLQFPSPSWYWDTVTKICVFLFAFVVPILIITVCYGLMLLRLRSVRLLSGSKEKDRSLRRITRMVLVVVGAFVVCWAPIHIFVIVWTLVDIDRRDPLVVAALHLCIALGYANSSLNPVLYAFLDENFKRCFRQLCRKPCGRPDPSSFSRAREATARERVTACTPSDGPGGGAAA
# [12] = target: Delta-type opioid receptor (Mus musculus, UniProt P32300); experiment: Agonist activity at delta opioid receptor in ICR mouse isolated vas deferens assessed as inhibition of electrically-stimulated muscle contraction; type: tissue-based
# Delta-type opioid receptor (Mus musculus, UniProt P32300), sequence (P32300 whole entry): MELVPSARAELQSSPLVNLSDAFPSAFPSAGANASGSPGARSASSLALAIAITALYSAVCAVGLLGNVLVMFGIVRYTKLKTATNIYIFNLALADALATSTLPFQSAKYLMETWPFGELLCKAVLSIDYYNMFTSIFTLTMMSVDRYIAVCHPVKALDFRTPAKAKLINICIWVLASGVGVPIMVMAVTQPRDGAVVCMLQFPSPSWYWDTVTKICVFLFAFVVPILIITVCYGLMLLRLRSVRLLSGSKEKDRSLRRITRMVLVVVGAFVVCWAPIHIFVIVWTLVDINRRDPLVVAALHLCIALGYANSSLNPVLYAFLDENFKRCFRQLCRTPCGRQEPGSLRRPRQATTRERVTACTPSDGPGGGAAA
# [13] = Metabolic stability in rat plasma assessed as compound remaining at 50 ug/ml […] by RP-HPLC assay; type: ADME, cell-free; conditions: read-out: Stability
# [14] = target: T2, Delta-type opioid receptor; experiment: Binding affinity to delta opioid receptor (unknown origin)
# Mu-type opioid receptor [15] = target: T1, Mu-type opioid receptor; experiment: Agonist activity at mu opioid receptor (unknown origin) expressed in HEK293 cells assessed as inhibition of forskolin-induced cAMP accumulation by bioluminescent assay; type: functional, cell-based
# [16] = Half-life in rat plasma at 50 ug/ml by RP-HPLC assay; type: ADME, cell-free
# How it was run: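 50 mg/mL DMSO stock diluted 1000-fold into rat plasma (final 50 μg/mL), 37 °C. Aliquots at 0.5–8 h quenched with acetonitrile, centrifuged; parent remaining by RP-HPLC C18. Two independent runs, each in duplicate; half-life from mean of the two.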
# Rattus norvegicus = species: Rattus norvegicus; experiment: Neurotoxicity in Sprague-Dawley rat assessed as motor impairment at 10 ug/5 ul, it by rotarod test; type: toxicity, organism-based; conditions: in vivo, icv_or_intrathecal
# How it was run: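 Intrathecal catheterized Sprague–Dawley rats given 10 μg in 5 μL; motor function assessed by rotarod.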
# Substance-P receptor = Substance-P receptor (Rattus norvegicus, UniProt P14600); experiment: Displacement of [3H]SP from rat neurokinin-1 receptor expressed in CHO cells incubated for 20 mins by liquid scintillation counting; type: cell-based
# Substance-P receptor, sequence (P14600 whole entry): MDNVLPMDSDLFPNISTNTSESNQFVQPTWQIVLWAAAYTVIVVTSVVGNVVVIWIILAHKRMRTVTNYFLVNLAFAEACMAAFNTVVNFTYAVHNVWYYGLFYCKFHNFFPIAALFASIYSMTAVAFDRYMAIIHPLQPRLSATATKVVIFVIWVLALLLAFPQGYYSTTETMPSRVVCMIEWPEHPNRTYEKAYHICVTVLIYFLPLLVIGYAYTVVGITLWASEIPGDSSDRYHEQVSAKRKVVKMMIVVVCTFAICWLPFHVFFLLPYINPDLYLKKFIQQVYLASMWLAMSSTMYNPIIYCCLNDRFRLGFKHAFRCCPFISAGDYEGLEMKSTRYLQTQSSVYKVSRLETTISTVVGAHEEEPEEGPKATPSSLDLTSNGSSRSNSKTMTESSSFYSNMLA
# How it was run: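 CHO membranes with human or rat NK1: six compound concentrations in duplicate with 20 μg membrane and 0.5 nM [3H]SP in 50 mM Tris pH 7.4, 5 mM MgCl2 plus peptidase inhibitors; 25 °C, 20 min. Nonspecific binding with 10 μM SP. GF/B filtration (PEI-soaked), scintillation counting.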
# Mu-type opioid receptor [17] = target: Mu-type opioid receptor (Cavia porcellus, UniProt P97266); experiment: Agonist activity at mu opioid receptor in Hartley guniea pig isolated ileum assessed as inhibition of electrically-stimulated muscle contraction; type: tissue-based
# Mu-type opioid receptor (Cavia porcellus, UniProt P97266), sequence (P97266 whole entry): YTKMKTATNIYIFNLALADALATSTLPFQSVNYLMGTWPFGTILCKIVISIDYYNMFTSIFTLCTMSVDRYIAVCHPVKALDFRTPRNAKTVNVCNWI
structure (smiles),measurement,setting,value
Cc1cc(O)cc(C)c1C[C@H](N)C(=O)N[C@@H](C)C(=O)NCC(=O)N[C@@H](Cc1ccc(I)cc1)C(=O)N1CCC[C@H]1C(=O)N[C@@H](CC(C)C)C(=O)N[C@@H](Cc1c[nH]c2ccccc12)C(=O)NCc1cc(C(F)(F)F)cc(C(F)(F)F)c1,Activity,[1],41%
same,Activity,[2],inactive
CC(C)C[C@H](NC(=O)[C@@H]1CCCN1C(=O)[C@H](Cc1ccccc1)N(C)C(=O)CNC(=O)[C@@H](C)NC(=O)[C@@H](N)Cc1ccc(O)cc1)C(=O)N[C@@H](Cc1c[nH]c2ccccc12)C(=O)NCc1cc(C(F)(F)F)cc(C(F)(F)F)c1,IC50,Mu-type opioid receptor [3],0.0891 µM
Cc1cc(O)cc(C)c1C[C@H](N)C(=O)N[C@@H](C)C(=O)NCC(=O)N[C@@H](Cc1ccccc1)C(=O)N1CCC[C@H]1C(=O)N[C@@H](CC(C)C)C(=O)N[C@@H](Cc1c[nH]c2ccccc12)C(=O)NCc1cc(C(F)(F)F)cc(C(F)(F)F)c1,Ke,[4],25 nM
same,Activity,[5],inactive
same,Ratio IC50,[6],26
same,Ratio IC50,Homo sapiens [7],6
same,Ke,[8],11 nM
same,Ratio Ki,Homo sapiens [9],3
Cc1cc(O)cc(C)c1C[C@H](N)C(=O)N[C@@H](C)C(=O)NCC(=O)N[C@@H](Cc1ccc(Cl)cc1)C(=O)N1CCC[C@H]1C(=O)N[C@@H](CC(C)C)C(=O)N[C@@H](Cc1c[nH]c2ccccc12)C(=O)NCc1cc(C(F)(F)F)cc(C(F)(F)F)c1,Activity,[2],inactive
same,Ratio IC50,[6],7
same,Ratio Ki,Homo sapiens [9],1
Cc1cc(O)cc(C)c1C[C@H](N)C(=O)N[C@H](C)C(=O)NCC(=O)N[C@@H](Cc1ccc(Cl)cc1)C(=O)N1CCC[C@H]1C(=O)N[C@@H](CC(C)C)C(=O)N[C@@H](Cc1c[nH]c2ccccc12)C(=O)NCc1cc(C(F)(F)F)cc(C(F)(F)F)c1,IC50,Mu-type opioid receptor [3],0.00468 µM
Cc1cc(O)cc(C)c1C[C@H](N)C(=O)N[C@@H](C)C(=O)NCC(=O)N(C)[C@@H](Cc1ccc(F)cc1)C(=O)N1CCC[C@H]1C(=O)N[C@@H](CC(C)C)C(=O)N[C@@H](Cc1c[nH]c2ccccc12)C(=O)NCc1cc(C(F)(F)F)cc(C(F)(F)F)c1,Activity,[10],inactive
CC(C)C[C@H](NC(=O)[C@@H]1CCCN1C(=O)[C@H](Cc1ccccc1)NC(=O)CNC(=O)[C@@H](C)NC(=O)[C@@H](N)Cc1ccc(O)cc1)C(=O)N[C@@H](Cc1c[nH]c2ccccc12)C(=O)NCc1cc(C(F)(F)F)cc(C(F)(F)F)c1,IC50,Mu-type opioid receptor [3],0.02 µM
same,Ki,Mu-type opioid receptor [3],0.0095 µM
Cc1cc(O)cc(C)c1C[C@H](N)C(=O)N[C@@H](C)C(=O)NCC(=O)N(C)[C@@H](Cc1ccccc1)C(=O)N1CCC[C@H]1C(=O)N[C@@H](CC(C)C)C(=O)N[C@@H](Cc1c[nH]c2ccccc12)C(=O)NCc1cc(C(F)(F)F)cc(C(F)(F)F)c1,Activity,[10],inactive
Cc1cc(O)cc(C)c1C[C@H](N)C(=O)N[C@H](C)C(=O)NCC(=O)N[C@@H](Cc1ccc(I)cc1)C(=O)N1CCC[C@H]1C(=O)N[C@@H](CC(C)C)C(=O)N[C@@H](Cc1c[nH]c2ccccc12)C(=O)NCc1cc(C(F)(F)F)cc(C(F)(F)F)c1,IC50,Mu-type opioid receptor [3],0.0132 µM
CC(C)C[C@H](NC(=O)[C@@H]1CCCN1C(=O)[C@H](Cc1ccc(F)cc1)NC(=O)CNC(=O)[C@H](C)NC(=O)[C@@H](N)Cc1ccc(O)cc1)C(=O)N[C@@H](Cc1c[nH]c2ccccc12)C(=O)NCc1cc(C(F)(F)F)cc(C(F)(F)F)c1,Activity,[10],inactive
CC(C)C[C@H](NC(=O)[C@@H]1CCCN1C(=O)[C@H](Cc1ccccc1)N(C)C(=O)CNC(=O)[C@H](C)NC(=O)[C@@H](N)Cc1ccc(O)cc1)C(=O)N[C@@H](Cc1c[nH]c2ccccc12)C(=O)NCc1cc(C(F)(F)F)cc(C(F)(F)F)c1,Activity,[5],inactive
same,Ratio IC50,[6],2
Cc1cc(O)cc(C)c1C[C@H](N)C(=O)N[C@H](C)C(=O)NCC(=O)N[C@@H](Cc1ccc(F)cc1)C(=O)N1CCC[C@H]1C(=O)N[C@@H](CC(C)C)C(=O)N[C@@H](Cc1c[nH]c2ccccc12)C(=O)NCc1cc(C(F)(F)F)cc(C(F)(F)F)c1,IC50,[11],0.021 µM
same,IC50,[12],0.002 µM
same,remaining at 50 ug/ml,[13],100%
same,IC50,[14],0.0661 µM
same,IC50,Mu-type opioid receptor [15],0.059 µM
same,half-life at 50 ug/ml,[16],> 12 h
same,IC50,Mu-type opioid receptor [3],0.00191 µM
Cc1cc(O)cc(C)c1C[C@H](N)C(=O)N[C@H](C)C(=O)NCC(=O)N[C@@H](Cc1ccc(Br)cc1)C(=O)N1CCC[C@H]1C(=O)N[C@@H](CC(C)C)C(=O)N[C@@H](Cc1c[nH]c2ccccc12)C(=O)NCc1cc(C(F)(F)F)cc(C(F)(F)F)c1,IC50,Mu-type opioid receptor [3],0.011 µM
Cc1cc(O)cc(C)c1C[C@H](N)C(=O)N[C@@H](C)C(=O)NCC(=O)N[C@@H](Cc1ccc(Br)cc1)C(=O)N1CCC[C@H]1C(=O)N[C@@H](CC(C)C)C(=O)N[C@@H](Cc1c[nH]c2ccccc12)C(=O)NCc1cc(C(F)(F)F)cc(C(F)(F)F)c1,Activity,[5],inactive
Cc1cc(O)cc(C)c1C[C@H](N)C(=O)N[C@H](C)C(=O)NCC(=O)N(C)[C@@H](Cc1ccccc1)C(=O)N1CCC[C@H]1C(=O)N[C@@H](CC(C)C)C(=O)N[C@@H](Cc1c[nH]c2ccccc12)C(=O)NCc1cc(C(F)(F)F)cc(C(F)(F)F)c1,IC50,[11],0.03 µM
same,Activity,Rattus norvegicus,Toxic
same,remaining at 50 ug/ml,[13],100%
same,IC50,Mu-type opioid receptor [15],0.039 µM
same,IC50,Mu-type opioid receptor [3],0.00166 µM
Cc1cc(O)cc(C)c1C[C@H](N)C(=O)N[C@H](C)C(=O)NCC(=O)N(C)[C@@H](Cc1ccc(F)cc1)C(=O)N1CCC[C@H]1C(=O)N[C@@H](CC(C)C)C(=O)N[C@@H](Cc1c[nH]c2ccccc12)C(=O)NCc1cc(C(F)(F)F)cc(C(F)(F)F)c1,IC50,Mu-type opioid receptor [3],0.00282 µM
CC(C)C[C@H](NC(=O)[C@@H]1CCCN1C(=O)[C@H](Cc1ccc(F)cc1)NC(=O)CNC(=O)[C@@H](C)NC(=O)[C@@H](N)Cc1ccc(O)cc1)C(=O)N[C@@H](Cc1c[nH]c2ccccc12)C(=O)NCc1cc(C(F)(F)F)cc(C(F)(F)F)c1,remaining at 50 ug/ml,[13],100%
same,IC50,[14],0.0155 µM
same,Ki,[14],0.007 µM
same,IC50,Mu-type opioid receptor [3],0.00832 µM
same,Ki,Substance-P receptor,0.034 µM
Cc1cc(O)cc(C)c1C[C@H](N)C(=O)N[C@@H](C)C(=O)NCC(=O)N[C@@H](Cc1ccc(F)cc1)C(=O)N1CCC[C@H]1C(=O)N[C@@H](CC(C)C)C(=O)N[C@@H](Cc1c[nH]c2ccccc12)C(=O)NCc1cc(C(F)(F)F)cc(C(F)(F)F)c1,Activity,[10],inactive
same,Ratio Ki,Homo sapiens [9],1
Cc1cc(O)cc(C)c1C[C@H](N)C(=O)N[C@H](C)C(=O)NCC(=O)N[C@@H](Cc1ccccc1)C(=O)N1CCC[C@H]1C(=O)N[C@@H](CC(C)C)C(=O)N[C@@H](Cc1c[nH]c2ccccc12)C(=O)NCc1cc(C(F)(F)F)cc(C(F)(F)F)c1,IC50,[11]; hek293,0.0072 µM
same,IC50,Mu-type opioid receptor [17],0.081 µM
same,IC50,Mu-type opioid receptor [15]; hek293,0.046 µM
same,IC50,Mu-type opioid receptor [3],0.00234 µM
same,Ki,Mu-type opioid receptor [3],0.003 µM
same,Ki,Substance-P receptor; cho,0.027 µM
